# TAAR1 agonist: agonists of human TAAR1. Q96RJ0. CHO RD-HGA16 TAAR1, Fluo-8 calcium fluorescence; vehicle wells 0%, saturating PEA agonist 100%. activation, % at 3 µM. 360,000 compounds, 0.99% hits;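 active = activation above the mean activation of all test compounds in the run plus 3 SD, cut at about 38% in these data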
# Target sequence (Q96RJ0 whole entry, looked up): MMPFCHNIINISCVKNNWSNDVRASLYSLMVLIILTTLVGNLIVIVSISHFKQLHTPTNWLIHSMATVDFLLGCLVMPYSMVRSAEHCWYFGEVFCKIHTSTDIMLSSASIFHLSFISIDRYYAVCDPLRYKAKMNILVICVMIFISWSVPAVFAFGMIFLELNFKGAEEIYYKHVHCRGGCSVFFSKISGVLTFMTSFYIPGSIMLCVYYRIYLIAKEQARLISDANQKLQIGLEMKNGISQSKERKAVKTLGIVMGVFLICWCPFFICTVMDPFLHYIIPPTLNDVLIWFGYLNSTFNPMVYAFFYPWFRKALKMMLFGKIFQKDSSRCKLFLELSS
#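 Repeats: no replicates (n 1) | Material: CHO-derived RD-HGA16 cells with stable Gα16 and human TAAR1 | Technique: Kinetic Fluo-8 calcium fluorescence | Schedule: 17-24 h seeding, 75 min 37 °C dye, 30 min RT | Evaluation: % activation from peak over basal fluorescence ratio, DMSO-to-PEA scaled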
# OX1R antag-1: blocks the human orexin 1 receptor; CHO/OX1R cells, Fluo-8 calcium fluorescence, orexin A; inhibition, % at 5 µM; 330,000 compounds, 0.43% hits; AID 434989;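 active = inhibition above its plate's threshold, mean inhibition of all tested compounds on the plate plus 3 SD, cut at about 37% in these data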;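 note: 0% = orexin A challenge wells and 100% = SB-334867-A antagonist wells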
# CHO parental Ca: signal in parental CHO cells, OX1R antagonist counter-screen; parental CHO-K1, ATP-induced calcium, Fluo-8 fluorescence; inhibition, % at 5.6 µM; 330,000 compounds, 0.63% hits;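 active = inhibition above that plate's mean sample inhibition plus 3 SD, cut at about 26% in these data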;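 note: 0% = ATP-challenged DMSO wells and 100% = DMSO wells without ATP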
#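 Assay system: parental CHO cells; Read-out basis: percent inhibition of ATP-evoked calcium rise, normalized to controls; Benchmarks: ATP and no-ATP DMSO wells; Compound dosing: single nominal dose of 5.6 µM per compound; Signal: Fluo-8 calcium dye fluorescence; Also added: ATP as calcium-mobilizing challenge; Repeats: singlicate.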
# GPR7 antag: human neuropeptides B/W receptor 1 antagonism | GPR7-expressing cells, fluorescence antagonist assay | inhibition, % at 4.4 µM | AID 1861 | P48145 | 290,000 compounds, 1.1% hits; in the data active = inhibition above about 16%, passing the limit was not always enough;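 note: cells stimulated with the agonist NPW; 0% = agonist with vehicle and 100% = vehicle without agonist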
# Target sequence (P48145 whole entry, looked up): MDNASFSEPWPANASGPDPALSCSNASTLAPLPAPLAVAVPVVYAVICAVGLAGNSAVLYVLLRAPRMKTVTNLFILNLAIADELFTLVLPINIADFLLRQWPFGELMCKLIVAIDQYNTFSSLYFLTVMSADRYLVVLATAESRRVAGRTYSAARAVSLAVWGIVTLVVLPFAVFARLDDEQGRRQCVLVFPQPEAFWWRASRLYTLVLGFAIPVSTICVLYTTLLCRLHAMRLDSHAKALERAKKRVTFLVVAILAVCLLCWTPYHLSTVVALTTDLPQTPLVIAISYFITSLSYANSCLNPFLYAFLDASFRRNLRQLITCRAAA
# OX1R antag-2: blocks the human orexin 1 receptor. OX1R-expressing cells, FRET antagonist read-out. inhibition, % at 6.6 µM. 330,000 compounds, 1.8% hits. AID 485270; in the data active = inhibition mostly above about 38%, no sharp cut-off; inactive = mostly below about 40%;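 note: 0% = agonist challenge alone and 100% = reference antagonist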
# TAAR1 antagonist: human TAAR1 antagonism; inhibition, % at 3 µM; Q96RJ0; AID 624466; CHO RD-HGA16 TAAR1, Fluo-8 calcium fluorescence, antagonist; 360,000 compounds, 1.5% hits;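 active = inhibition above a per-plate cutoff, the mean inhibition of test compounds on that plate plus 3 SD, cut at about 49% in these data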;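 note: 0% = DMSO plus EC80 beta-PEA response and 100% = DMSO alone without agonist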
#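 Test system – hTAAR1-expressing CHO RD-HGA16 cells, Gα16-coupled · Also added – β-PEA at EC80 concentration, post-compound challenge · Compound – 3 µM, single point · Incubation – dye loading 75 min at 37 °C, then 30 min room temperature · Measured by – Fluo-8 intracellular calcium dye fluorescence, real-time kinetic reads · Benchmarks – vehicle and agonist controls · Replicates – singlicate, one well per test compound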
# An asterisk follows results filed as active; · = no result given. Most compounds without a hit are left out; they make up all but 4.6% or so of the library.
SMILES,TAAR1 agonist,OX1R antag-1,CHO parental Ca,GPR7 antag,OX1R antag-2,TAAR1 antagonist
COc1ccc(-c2noc(CCC(=O)NCC3CCN(Cc4cccc(C)c4)CC3)n2)cc1,6,-10,-8,0,11,-3
C=CC[C@@H](CC(=O)N[C@@H](CO)Cc1ccccc1)C(=O)N[C@H](COC(=O)[C@H](CC=C)CC(=O)OC(C)(C)C)Cc1c[nH]c2ccccc12,13,47,2,·,10,52*
Cc1ccc(OCCOC(=O)C2CCN(S(=O)(=O)c3ccc(C)c(C)c3)CC2)cc1,2,-5,29*,·,16,24
COc1ccccc1Nc1nn2c(=O)c3ccc(C(=O)N4CCCC(C)C4)cc3nc2s1 (stereo unspecified),6,-10,-3,-4,23,50*
CCC/C(=C1/c2ccccc2C(=O)N1c1ccccc1)c1ccc2[nH]ccc2c1,0,30,8,·,24,58*
COC(=O)[C@]12CCCCC=C1N(Cc1ccccc1)C(=O)[C@H](CC(=O)N1CCC(c3ccccc3)CC1)C2,3,·,·,·,·,54*
COc1ccccc1C(=O)NC(=O)COC(=O)CN1C(=O)NC2(CCCCC2C)C1=O (stereo unspecified),0,-6,-6,·,2,-10
COc1ccc(-c2n[nH]c(C)c2-c2cnn(-c3ccccc3)c2)c(O)c1C,24,-13,-13,-18,15,41
N#C/C(=N\Nc1ccc(S(=O)(=O)N2CCCCCC2)cc1)C(N)=S,6,-11,-5,-14,49*,-3
CCC(=O)N(CC)C1=C(O)c2ccccc2C(=O)C1=O,10,-1,0,4,58*,-2
COc1cc(/C=C/c2[nH]c(=O)[nH]c(=O)c2[N+](=O)[O-])cc([N+](=O)[O-])c1O,4,-12,-12,0,63*,-15
COC(=O)[C@H](Cc1ccccc1)N1CC(N2CCCC2)CS1(=O)=O (stereo partly specified),2,·,·,·,·,-9
COCC(=O)N1C[C@H](C)[C@H](OC)CN(C)C(=O)c2cc(NC(=O)Nc3cccc(F)c3)ccc2OC[C@@H]1C,1,·,·,·,·,-16
OCCNc1nc(NCc2ccccc2)c2ccccc2n1,1,-21,-6,-2,4,-10
CC(=O)c1ccc(NC(=O)Nc2ccc([N+](=O)[O-])cc2)cc1,2,17,35*,-3,29,-7
Cc1ccc(N=Nc2c(=O)[nH]n3c(=O)cc(C)[nH]c23)cc1,3,1,10,-1,55*,-4
O=C(Nc1ccncc1)c1ccc2c(c1)C(=O)N(C1CCCCC1)C2=O,32,43,51*,1,45,45
CC(C)C[C@@H]1COc2cccc(N3CCN(Cc4ccccc4F)CC3)c2S(=O)(=O)N1,11,·,·,·,·,36
CCCOc1ccc(CSc2nc3ccccc3[nH]2)cc1,8,18,48*,4,27,25
CCC(C)(C)NC(=O)c1ccc2c(c1)S(=O)(=O)c1ccccc1C2=O,11,-37,-22,-2,61,17
O=C(C(=O)N1CCN(S(=O)(=O)c2cccc(C(F)(F)F)c2)CC1)c1cccc(C(F)(F)F)c1,1,·,·,·,·,-19
COc1ccccc1N1CCN(CC(=O)Nc2ccccc2C(=O)NCCc2ccccc2)CC1,11,-14,-16,·,0,55*
O=C(N/N=C/c1ccc([N+](=O)[O-])cc1)c1cccc(N2CCCC2=O)c1,1,-18,-12,-10,76*,0
O=C1c2cccc3c(N4CCCCC4)ccc(c23)C(=O)N1c1ccc(Cl)cn1,·,·,·,-3,·,·
S=C(Nc1ccccc1Cl)NC1CCN(Cc2ccccc2)CC1,4,-24,-11,-1,9,-10
SMILES,TAAR1 agonist,OX1R antag-1,CHO parental Ca,GPR7 antag,OX1R antag-2,TAAR1 antagonist
O=C(Nc1ccc(F)cc1)c1nn(-c2ccccc2)c(=O)cc1Cl,5,·,·,46*,·,21
COc1ccc(CN(C)CC(O)COc2ccc(-c3ccccc3)cc2)cc1OC (stereo unspecified),17,-7,-10,5,5,-14
CCCCOCCCNC(=O)C[C@@H]1C[C@@]2(C(=O)OC)CCCCC=C2N(CCc2ccc(OC)c(OC)c2)C1=O,5,·,·,·,·,14
CCC(C)NCCC(=O)Nc1ccc(Cl)c(S(=O)(=O)Nc2ccc(Cl)cc2)c1 (stereo unspecified),2,0,-9,33*,12,23
Cc1ccc(SCCNC(=S)Nc2ccc(C)c(C)c2)cc1,6,-28,-25,-29,10,25
Cc1cc2c(c(=O)o1)[C@@]1(C(=O)N(C)c3ccccc31)C1=C(CC(C)(C)CC1=O)O2,14,·,·,·,·,-19
CN(C)CCCN(C(=O)c1ccc2c(c1)CCCC2)c1nc2ccc(F)cc2s1,25,-2,-2,3,20,2
Cc1nn(CCN)c(C)c1Cl,91*,1,10,-3,18,58*
CCOC(=O)c1nc(C)n(-c2ccc([N+](=O)[O-])cc2)n1,4,-32,3,-1,49*,-6
COCC1CCCCN1C(=O)c1cc(COc2ccc3ncccc3c2)on1 (stereo unspecified),6,55*,47*,11,33,15
Cc1ccc(C(=O)NC(=S)NNC(=O)c2ccc([N+](=O)[O-])cc2)cc1,29,-23,-5,6,9,-14
NC(=O)NC(CC(=O)NNC(=O)c1ccccn1)c1ccccc1Cl (stereo unspecified),0,0,-7,·,4,18
Cc1ccc(CNC(=O)COC(=O)c2ccc(S(=O)(=O)NCc3ccco3)cc2)cc1,4,-5,0,·,-5,1
Cn1cnc([N+](=O)[O-])c1Sc1nnc(-c2ccccc2)c(-c2ccccc2)n1,5,·,·,·,·,-1
O=C(CCN1C(=O)/C(=C/c2ccccc2Cl)SC1=S)Nc1ccccn1,5,-40,-13,-40,65*,45
COc1ccc(N(C(=O)Cn2nnc(-c3ccc(F)cc3)n2)C(C)C(=O)NC2CCCC2)cc1 (stereo unspecified),-3,-24,-22,2,6,-7
COc1ccc(C(=O)CSc2nnc(NC(=O)C3CC(=O)N(c4ccccc4C)C3)s2)cc1 (stereo unspecified),9,-12,-4,-4,4,53*
CCn1nc(C)c(CNC(=O)CCc2nnc(-c3ccc(C(C)=O)s3)o2)c1C,6,-17,-10,-1,63*,5
CCOC(=O)c1nn(-c2ccc(F)cc2)c(=O)c(C#N)c1C,3,-11,-10,-12,54*,-8
Nn1c(SCC(=O)Nc2ccccc2F)nnc1-c1cccs1,0,-14,2,·,14,-9
